RGS4 inh – human RGS4 inhibition; P49798; HEK293 M3R/RGS4 inducible, Fluo-4 calcium flux; active compounds read high; triggered by carbachol at its EC20; B-score at 10 µM; 310,000 tested, 0.45% active; AID 463165;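 active means B-score, a plate-corrected calcium signal, over three deviations above library mean, with baseline fluorescence within five deviations of library mean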;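 further: RGS4 expression induced by doxycycline in cells with stable M3 receptor; B-score is computed from the integrated fluorescence ratio over baseline after carbachol; higher B-score means a larger calcium signal and so more RGS4 inhibition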
Target sequence (P49798 whole entry, looked up): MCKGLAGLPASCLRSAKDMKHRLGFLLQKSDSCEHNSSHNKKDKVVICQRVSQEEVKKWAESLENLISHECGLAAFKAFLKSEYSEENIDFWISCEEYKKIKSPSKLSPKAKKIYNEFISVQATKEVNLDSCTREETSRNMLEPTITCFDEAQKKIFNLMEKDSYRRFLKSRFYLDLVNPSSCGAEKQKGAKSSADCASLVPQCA
MrgX1 PAM – allosterically activates human MrgX1 receptor signaling; MrgX1-HEK293, Fluo-4 calcium flux, FDSS; active compounds read high; B-score at 10 µM; 310,000 tested, 0.63% active; Q96LB2;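 active means plate-corrected calcium response at least 3 library SD above typical, normal starting fluorescence, not activating the receptor alone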;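 further: compound read alongside a low EC10 to EC30 dose of BAM8-22 agonist; peak minus trough fluorescence over baseline measured at the second addition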
Target sequence (Q96LB2 whole entry, looked up): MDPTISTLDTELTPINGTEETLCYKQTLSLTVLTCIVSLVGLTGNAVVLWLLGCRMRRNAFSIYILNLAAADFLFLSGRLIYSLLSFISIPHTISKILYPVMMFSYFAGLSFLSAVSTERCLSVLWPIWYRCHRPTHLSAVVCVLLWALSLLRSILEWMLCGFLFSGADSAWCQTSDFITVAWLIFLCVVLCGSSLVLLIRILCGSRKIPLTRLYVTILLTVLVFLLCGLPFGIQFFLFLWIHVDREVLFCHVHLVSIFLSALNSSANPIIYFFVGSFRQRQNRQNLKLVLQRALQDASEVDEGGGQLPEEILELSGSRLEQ
RGS4 pot – potentiators or activators of RGS4; 310,000 tested, 0.92% active; HEK293 M3R/inducible RGS4, carbachol calcium flux Fluo4; active compounds read low; B-score at 10 µM;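 active means B-score of the integrated calcium signal more than 4 SD below the library mean, with starting fluorescence not abnormally high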;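 further: negative B-score means reduced calcium response which marks RGS4 activation or potentiation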
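Assay system: HEK293 FlpIn-TREx cells, stable M3R, doxycycline-inducible RGS4 / Probe or stimulus: carbachol, ECmax concentration / Times: overnight RGS4 induction, 30 min dye load 37 °C, 20 min compound RT / Signal: kinetic calcium fluorescence imaging with Fluo4-AM dye, 2 µM / Measure: Agonist-evoked peak-minus-minimum fluorescence over baseline, integrated ratio, B score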
MrgX1 antagonist – antagonists of human MrgX1 receptor. Q96LB2. MRGX1-HEK293 calcium flux, Fluo-4, BAM8-22 antagonism; active compounds read low. B-score at 10 µM. 310,000 tested, 1.3% active. AID 588676;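 active means calcium-response B-score plate-corrected more than 3 library SD below zero, starting fluorescence within 5 deviations, no agonist response on first addition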;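 further: peak minus trough fluorescence over baseline after final BAM8-22 challenge near maximal dose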
MrgX1 agonist – activates human MrgX1 receptor signaling; Q96LB2; AID 588627; MrgX1-HEK293 cells, Fluo-4 calcium fluorescence, agonist mode; active compounds read high; B-score at 10 µM; 310,000 tested, 0.44% active;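 active means calcium response B-score plate-corrected fluorescence ratio at least 3 library SD, with starting fluorescence B-score inside 5 SD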
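System: HEK293 cells stably expressing human MrgX1 receptor; Dosing: test compound in the initial addition of three; Schedule: overnight plating, then 30 min 37 °C plus 30 min room-temperature dye loading; Detection: kinetic calcium dye fluorescence, Fluo-4 NW; Controls: per-plate positive and negative controls for Z′ factor.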
MrgX1 ant reconf – reconfirmed antagonist of human MrgX1 receptor signaling; MrgX1-HEK293, BAM8-22 calcium flux, Fluo-4; active compounds read low; 2,300 tested, 19% active; shares compounds with MrgX1 antagonist; remaining BAM8-22 calcium response % of control (active compounds read low), % at 10 µM;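 active means remaining agonist calcium response no higher than 100% minus 3 SD of agonist-only control wells, with starting fluorescence near control levels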;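 further: agonist BAM8-22 given at a near maximal EC90 to ECmax level; peak minus minimum fluorescence divided by baseline after agonist addition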
HEK293 Ca flux – activity in parental HEK293 cells lacking MrgX1; shares compounds with MrgX1 antagonist; Fluo-4 calcium fluorescence, FDSS; fluorescence ratio F(max-min)/F0 at 10 µM; 4,000 tested, 2% active;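 active means duplicate-averaged calcium fluorescence ratio at least three times the standard deviation of buffer wells, a nonspecific response in parental cells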
HEK293 Ca counter – MrgX1 allosteric activator counter-screen hit in parental HEK293 cells; shares compounds with MrgX1 antagonist; 4,000 tested, 0.4% active; fluorescence ratio F(max-min)/F0 at 10 µM; parental HEK293 calcium flux, Fluo-4 fluorescence ratio; active compounds read high;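 active means calcium fluorescence ratio, averaged over duplicates, at least 3 SD of the buffer-well ratio, meaning a nonspecific response in receptor-free cells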;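 further: untransfected parental HEK293 lacking MrgX1 used as counterscreen for MrgX1 allosteric activators; fluorescence change taken during the second addition on a kinetic imager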
HEK293 Ca cntr2 – activity in parental HEK293 cells lacking MrgX1 receptor. shares compounds with MrgX1 antagonist. Fluo-4 calcium fluorescence (FDSS); active compounds read high. fluorescence ratio F(max-min)/F0 at 10 µM. 4,000 tested, 8.7% active. AID 624115;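 active means calcium fluorescence ratio at least three times the spread of buffer wells, meaning a non-specific response in parental cells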
Starred values were filed as active, the others as inactive. Hits are enriched below; roughly 3.5% of the tested compounds scored in any of these assays.

What do the screens show for `CN(C)c1ccc(C(=O)N2CCCC(N3CCN(Cc4ccc5c(c4)OCO5)CC3)C2)cc1` (stereo not drawn)?
RGS4 inh: inactive; MrgX1 PAM: inactive; RGS4 pot: inactive; MrgX1 antagonist: inactive; MrgX1 agonist: inactive

Results for O=C(CNC(=S)NC(=O)c1ccc(F)cc1)c1ccccc1 ?
RGS4 inh: inactive; MrgX1 PAM: inactive; RGS4 pot: inactive; MrgX1 antagonist: -4.7*; MrgX1 agonist: inactive; MrgX1 ant reconf: inactive; HEK293 Ca flux: inactive; HEK293 Ca counter: inactive; HEK293 Ca cntr2: inactive

How did O=C(O)c1c[nH]c2c(C(F)(F)F)cccc2c1=O do in these assays?
RGS4 inh: inactive; MrgX1 PAM: inactive; RGS4 pot: inactive; MrgX1 antagonist: -7.4*; MrgX1 agonist: inactive; MrgX1 ant reconf: inactive; HEK293 Ca flux: inactive; HEK293 Ca counter: inactive; HEK293 Ca cntr2: inactive

Results for COC(=O)c1cccc(NC(=O)CCNC(=O)c2ccco2)c1 ?
RGS4 inh: inactive; MrgX1 PAM: inactive; RGS4 pot: inactive; MrgX1 antagonist: inactive; MrgX1 agonist: inactive

Results for Cc1nc(C(=O)N/N=C/c2[nH]ncc2Br)cs1 ?
RGS4 inh: inactive; MrgX1 PAM: inactive; RGS4 pot: inactive; MrgX1 antagonist: inactive; MrgX1 agonist: inactive

What do the screens show for `CC(O)CNc1nc2ccccc2n1CC(=O)NCC(F)(F)F` (stereo not drawn)?
RGS4 inh: inactive; MrgX1 PAM: inactive; RGS4 pot: inactive; MrgX1 antagonist: inactive; MrgX1 agonist: inactive

Results for O=c1cc(CSc2nnc(COc3cccc4ccccc34)o2)c2ccccc2[nH]1 ?
RGS4 inh: inactive; MrgX1 PAM: inactive; RGS4 pot: inactive; MrgX1 antagonist: inactive; MrgX1 agonist: inactive

What do the screens show for `CSc1n[nH]c2nc3c(c(=O)n12)C1(CCCC1)Cc1ccccc1-3`?
RGS4 inh: inactive; MrgX1 PAM: inactive; RGS4 pot: inactive; MrgX1 antagonist: -5.4*; MrgX1 agonist: inactive; MrgX1 ant reconf: inactive; HEK293 Ca flux: inactive; HEK293 Ca counter: inactive; HEK293 Ca cntr2: inactive

Results for Nc1ccc(O)c(-c2nc3ccccc3s2)c1 ?
RGS4 inh: inactive; MrgX1 PAM: inactive; RGS4 pot: inactive; MrgX1 antagonist: inactive; MrgX1 agonist: inactive

Results for COc1ccc(OCC(=O)Nc2cccc(C(C)=O)c2)cc1 ?
RGS4 inh: inactive; MrgX1 PAM: inactive; RGS4 pot: inactive; MrgX1 antagonist: -6.3*; MrgX1 agonist: inactive; MrgX1 ant reconf: inactive; HEK293 Ca flux: inactive; HEK293 Ca counter: inactive; HEK293 Ca cntr2: inactive

What do the screens show for `O=C(c1ccco1)N(CC1CCCO1)c1nc(-c2ccccc2)cs1` (stereo not drawn)?
RGS4 inh: inactive; MrgX1 PAM: inactive; RGS4 pot: inactive; MrgX1 antagonist: inactive; MrgX1 agonist: inactive

What do the screens show for `CCOC(=O)C1CN(S(=O)(=O)c2ccc(C)cc2)c2cc(S(=O)(=O)CC)ccc2O1` (stereo not drawn)?
RGS4 inh: inactive; MrgX1 PAM: inactive; RGS4 pot: inactive; MrgX1 antagonist: -4.8*; MrgX1 agonist: inactive; MrgX1 ant reconf: inactive; HEK293 Ca flux: inactive; HEK293 Ca counter: inactive; HEK293 Ca cntr2: inactive

How did COc1cc(SC)ccc1C(=O)Nc1c(C)cccc1C do in these assays?
RGS4 inh: inactive; MrgX1 PAM: inactive; RGS4 pot: inactive; MrgX1 antagonist: inactive; MrgX1 agonist: inactive

What do the screens show for `CC(=O)OC1CC(C)N(C(=O)c2ccccc2)c2ccc(C)cc21` (stereo not drawn)?
RGS4 inh: inactive; MrgX1 PAM: inactive; RGS4 pot: inactive; MrgX1 antagonist: inactive; MrgX1 agonist: inactive

What do the screens show for `CCOC(=O)N1CCN(C2CC(=O)N(c3ccc(F)cc3)C2=O)CC1` (stereo not drawn)?
RGS4 inh: inactive; MrgX1 PAM: inactive; RGS4 pot: inactive; MrgX1 antagonist: -5.9*; MrgX1 agonist: inactive; MrgX1 ant reconf: inactive; HEK293 Ca flux: inactive; HEK293 Ca counter: inactive; HEK293 Ca cntr2: inactive

Results for Cc1ccc(C)c(C(=O)CSc2nc(N)cc(=O)[nH]2)c1 ?
RGS4 inh: inactive; MrgX1 PAM: inactive; RGS4 pot: inactive; MrgX1 antagonist: inactive; MrgX1 agonist: inactive

Results for CCOC(=O)N1CCC(NC(=O)CS(=O)Cc2nc(-c3ccc(Cl)cc3)oc2C)CC1 (stereo not drawn) ?
RGS4 inh: inactive; MrgX1 PAM: inactive; RGS4 pot: inactive; MrgX1 antagonist: inactive; MrgX1 agonist: inactive

Results for Cc1ccc(-c2csc(N(CC3CCCO3)C(=O)c3ccco3)n2)cc1 (stereo not drawn) ?
RGS4 inh: inactive; MrgX1 PAM: inactive; RGS4 pot: inactive; MrgX1 antagonist: -4.7*; MrgX1 agonist: inactive; MrgX1 ant reconf: inactive; HEK293 Ca flux: inactive; HEK293 Ca counter: inactive; HEK293 Ca cntr2: inactive

Results for O=C(COc1cccc2ccccc12)Nc1cc(Cl)ccc1C(=O)O ?
RGS4 inh: inactive; MrgX1 PAM: inactive; RGS4 pot: inactive; MrgX1 antagonist: -7.6*; MrgX1 agonist: inactive; MrgX1 ant reconf: 62%*; HEK293 Ca flux: inactive; HEK293 Ca counter: inactive; HEK293 Ca cntr2: inactive

Results for CCN(C(=O)Cc1c(C(=O)O)n(C)c2ccccc12)c1ccc(F)cc1 ?
RGS4 inh: inactive; MrgX1 PAM: inactive; RGS4 pot: inactive; MrgX1 antagonist: -5*; MrgX1 agonist: inactive; MrgX1 ant reconf: inactive; HEK293 Ca flux: inactive; HEK293 Ca counter: inactive; HEK293 Ca cntr2: inactive

How did CCOC(=O)CCCC(=O)N1CCOCCOCCOCC1 do in these assays?
RGS4 inh: inactive; MrgX1 PAM: inactive; RGS4 pot: inactive; MrgX1 antagonist: inactive; MrgX1 agonist: inactive

What do the screens show for `CCN(CC)c1ccc(C(=O)O)cc1`?
RGS4 inh: inactive; MrgX1 PAM: inactive; RGS4 pot: inactive; MrgX1 antagonist: -5.7*; MrgX1 agonist: inactive; MrgX1 ant reconf: inactive; HEK293 Ca flux: inactive; HEK293 Ca counter: inactive; HEK293 Ca cntr2: inactive

How did CCCN(CCC)S(=O)(=O)c1ccc(C(=O)Nc2nc3c(s2)CCc2ccccc2-3)cc1 do in these assays?
RGS4 inh: inactive; MrgX1 PAM: inactive; RGS4 pot: inactive; MrgX1 antagonist: -5.2*; MrgX1 agonist: inactive; MrgX1 ant reconf: inactive; HEK293 Ca flux: inactive; HEK293 Ca counter: inactive; HEK293 Ca cntr2: inactive

Bioassay records (PubChem)
